Bioassay records (PubChem BioAssay)
Tn7 DDE FP: inhibitors of Tn7 peptide binding to fibrin DD(E), primary screen, biochemical, fluorescence polarization, human fibrin, Tn7 probe; 370,000 compounds, 0.13% hits; inhibition, % at 8.3 µM; AID 720508, 2013; FP displacement of FITC-Tn7 peptide from fibrin DD(E); 0% = median of compound wells per plate;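 active means inhibition above the mean of compounds falling within the control limits plus 3 SD of them, cut at about 14% in these data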;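 further: 0% = plate median of compound wells and 100% = 10 µM Aha-Tn7 peptide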
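Test system – human fibrin DD(E) · Times – 10 min preincubation, 3 h with tracer, room temperature · Detection – fluorescence polarization of the labelled Tn7 tracer · Measure – percent inhibition normalized to high-control wells · Benchmarks – high control wells with 10 µM unlabelled Aha-Tn7 peptide (full inhibition) · Repeats – singlicate testing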
LANA DNA inh: inhibitors of KSHV C-LANA binding to DNA, primary screen, biochemical, fluorescence polarization, FAM-LBS DNA, MBP-C-LANA, single point. 340,000 compounds, 0.078% hits. inhibition, % at 9 µM. Kaposi's sarcoma herpesvirus LANA C-terminal domain (residues 932-1162) DNA binding;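 active means highest replicate inhibition at or above 60% at 9 µM, even if other replicates fall short; inactive means all replicates below 60% inhibition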;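 further: 0% = neutral control wells and 100% = 4 µM acridine orange control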
DDE Tn6 FP inh: inhibitors of Tn6 peptide binding to fibrin DD(E), primary screen, biochemical, fluorescence polarization, human fibrin, Tn6 probe; AID 720509, 2013; 370,000 compounds, 0.21% hits; Fibrin DD(E) TRITC-Tn6 fluorescence polarization displacement; Fibrinogen beta chain (Homo sapiens), P02675; inhibition, % at 8.3 µM;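 active means inhibition above a per-campaign cutoff: mean of compounds within control limits plus 3 SD, cut at about 15% in these data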;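 further: 0% = median of all compound wells on the plate and 100% = blocking peptide control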
Rtt109 HAT inh: inhibitors of C. albicans Rtt109/Vps75 HAT, primary screen, biochemical, ThioGlo CoA-SH fluorescence, plate reader. Histone acetyltransferase RTT109 (Candida albicans (strain SC5314 / ATCC MYA-2876)), …. purified Rtt109/Vps75, 4 h. inhibition, % at 34.9 µM. 330,000 compounds, 0.16% hits. AID 540336, 2011;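 active means inhibition of at least 50% in every replicate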
Target sequence (Q5AAJ8 whole entry, looked up): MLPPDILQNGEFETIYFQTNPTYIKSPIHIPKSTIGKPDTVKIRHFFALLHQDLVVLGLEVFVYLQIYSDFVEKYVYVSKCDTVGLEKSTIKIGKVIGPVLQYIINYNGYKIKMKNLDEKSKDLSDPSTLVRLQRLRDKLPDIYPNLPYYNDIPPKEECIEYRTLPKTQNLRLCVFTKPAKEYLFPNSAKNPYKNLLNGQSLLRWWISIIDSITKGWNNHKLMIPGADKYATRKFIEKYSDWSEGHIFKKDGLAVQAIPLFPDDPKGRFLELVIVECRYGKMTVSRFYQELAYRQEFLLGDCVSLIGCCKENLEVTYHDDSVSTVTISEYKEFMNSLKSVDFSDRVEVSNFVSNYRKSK
Keap1 Nrf2 FP: Keap1-Nrf2 protein-protein interaction inhibitors, primary screen, biochemical, fluorescence polarization, single point; Kelch-like ECH-associated protein 1 (Homo sapiens), Q14145; 340,000 compounds, 0.15% hits; Keap1 Kelch-Nrf2 peptide fluorescence polarization, 1536-well; inhibition, % at 9.4 µM; in the data active means inhibition above about 12%;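 further: human Keap1 Kelch domain with fluorescein labeled Nrf2 9mer peptide probe; 0% = neutral control wells and 100% = peptide positive control; higher means more block of Keap1 binding to Nrf2 peptide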
Tn6 DDE ctr: counter-screen hit for Tn6 peptide-fibrin DD(E) binding disruption; shares compounds with DDE Tn6 FP inh; TRITC-Tn6 fluorescence polarization displacement; 0% = median of compound wells, not DMSO; inhibition, % at 8.3 µM; 680 compounds, 2% hits;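 active means inhibition above the mean of test compounds lying between the control limits plus 3 SD of those, cut at about 14% in these data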;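 further: 0% = median of compound wells and 100% = wells with Aha-Tn7 blocking peptide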
DDE Tn6 confirm: inhibitors of Tn6 peptide binding to fibrin DD(E), confirmation, biochemical, fluorescence polarization, human fibrin, Tn6 probe; shares compounds with DDE Tn6 FP inh; FP displacement of TRITC-Tn6 peptide from DD(E); 0% = per-plate median of test wells; inhibition, % at 8.3 µM; 680 compounds, 10% hits; AID 720631, 2013;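 active means inhibition above the mean of compounds lying within the control limits plus 3 SD, cut at about 16% in these data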;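 further: 100% = high control wells holding a competing inhibitor peptide at 10 µM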
* = called active by the depositor; ? = inconclusive; · = no result given. Most compounds without a hit are left out; they make up all but 0.6% or so of the library.

SMILES	Tn7 DDE FP	LANA DNA inh	DDE Tn6 FP inh	Rtt109 HAT inh	Keap1 Nrf2 FP	Tn6 DDE ctr	DDE Tn6 confirm
Cc1ccccc1CN1CCCCC(NC(=O)c2ccccc2C(F)(F)F)C1=O (stereo unspecified)	6	·	10	·	·	·	·
Cc1ccc(C(=O)N2CCCC(C(F)(F)F)C2)cc1S(=O)(=O)N1CCCCC1 (stereo unspecified)	-4	1	16*	-2	8	2	-8
Cc1ccc(C(=O)NCCN2C(=O)C3C4C=CC(C4)C3C2=O)cc1 (stereo unspecified)	-7	·	-3	·	·	·	·
CCCCCNC(=O)c1ccc2c(=O)n(CCCOCC)c(=S)[nH]c2c1	-4	0	-1	-2	0	·	·
COC(=O)[C@]12C[C@H](CC(=O)NCc3ccccc3)C(=O)N(CCc3ccc(OC)c(OC)c3)C1=C[C@H](C1CCCC1)O[C@@H]2C	0	·	12	·	·	·	·
CCC(=O)n1nc(-c2ccc(Cl)cc2)nc1SC	5	0	-1	-2	3	·	·
CC1(C)c2ccccc2N2CC(=O)N(CC(N)=O)C21C (stereo unspecified)	-12	-7	76*	41	-71	-3	-5
O=C1CCCC/C1=C\Nc1ccc(O)cc1	5	1	27*	8	-7	4	0
Cc1cc2cc(CNC(=O)Cc3ccc([N+](=O)[O-])cc3)ccc2n1C	2	2	17*	11	-3	0	6
O=C(Cn1nc(C(=O)O)c2ccccc2c1=O)Nc1cc(Cl)ccc1-n1cncn1	5	0	4	6	-8	·	·
C=CCn1c(=O)c2c(nc3n2CC(C)CN3Cc2ccccc2)n(C)c1=O (stereo unspecified)	-8	1	17*	12	0	-1	-12
CC(=O)Nc1ccc(S(=O)(=O)NCc2ccc3c(c2)cc(C)n3C)cc1	-1	0	62*	-7	-3	-6	-9
COc1ccc(C=NNC(=O)c2cc(-c3ccc(C)c(C)c3)n[nH]2)cc1OCc1ccccc1	-6	·	16*	·	·	2	2
COc1ccccc1NC(=O)/C=C/c1ccc(OC)c(S(=O)(=O)N2CCOCC2)c1	9	13	17*	1	1	3	-2
CCS(=O)(=O)Nc1ccc2c(c1)C(=O)N(C)[C@@H]1CC[C@H](CC(=O)NCCCN3CCOCC3)O[C@H]1CO2	2	·	-3	·	·	·	·
Cc1ccccc1C(=O)N1CCC(C(=O)Nc2ccc(F)cc2)CC1	1	-1	15*	8	-9	4	-9
Cc1ccccc1C(=O)N1CCC(C(=O)Nc2ccccn2)CC1	2	2	44*	-3	0	1	-4
CCCCC1CC(CSc2ncn[nH]2)OC1=O (stereo unspecified)	6	1	72*	-10	1	-1	-7
Cc1ccc(NC(=O)C(OC(=O)c2ccc(NC(N)=O)cc2)c2ccccc2)cc1Cl (stereo unspecified)	0	-1	34*	4	-4	1	-1
Cc1c(C(=O)NCc2ccc3c(c2)cc(C)n3C)cccc1[N+](=O)[O-]	2	0	24*	-1	-3	-4	-7
N#Cc1ccc(NC(=O)CSc2n[nH]c(=O)n2C2CC2)cc1	3	-2	16*	2	1	3	4
O=S(=O)(c1ccc(F)cc1)N1CCC(c2nc3ccccc3o2)CC1	3	·	-5	·	·	·	·
COC(=O)[C@]12C[C@H](CC(=O)N3CCCC3)C(=O)N(Cc3cccc4ccccc34)C1=C[C@H](COCc1ccccc1)O[C@@H]2C	-5	·	7	·	·	·	·
Cc1nn(C)c(C)c1N1C(=O)c2cccc3c(N)ccc(c23)C1=O	5	183*	19*	-41	116*	12	3
CC1CCC/C(=C\Nc2ccc3c(c2)OCO3)C1=O (stereo unspecified)	4	-1	11	-2	3	·	·
SMILES	Tn7 DDE FP	LANA DNA inh	DDE Tn6 FP inh	Rtt109 HAT inh	Keap1 Nrf2 FP	Tn6 DDE ctr	DDE Tn6 confirm
CCSc1nnc(-c2ccco2)n1C	-5	·	-1	·	·	·	·
O=C(NCc1ccccc1)c1nc(S(=O)(=O)Cc2ccccc2)ncc1Cl	3	0	-5	?	-29	·	·
CN1CCN(CC(=O)n2c3c(c4ccccc42)CCCC3)CC1	-6	2	-1	1	2	·	·
S=C(NCC1CCCCC1)OC1CCC12CCC(c1ccccc1)CC2 (stereo unspecified)	-5	·	-1	·	·	·	·
COc1ccccc1N1CCN(/N=C/c2ccc(C(=O)O)cc2)CC1	-6	0	17*	1	2	-3	-8
CC(COc1ccc(C#N)cc1F)CN1CCC(C(O)(c2ccccc2)c2ccccc2)CC1 (stereo unspecified)	-7	·	6	·	·	·	·
O=C(O)CCCN1C(=O)/C(=C\c2ccco2)SC1=S	-4	43	0	-1	3	·	·
O=C1C(NC(=O)N2c3ccccc3C=Cc3ccccc32)CCCCN1Cc1cccc(Cl)c1 (stereo unspecified)	-3	·	-4	·	·	·	·
CCOC(=O)c1c(C)[nH]c(O)c1C=Nc1ccc(Cl)cc1	-4	1	32*	3	-14	2	-3
N=C1N(C(=O)OCc2ccccc2)/C(=C\C2=CCCCC2)C(Cc2ccccc2)N1Cc1ccccc1 (stereo unspecified)	1	·	7	·	·	·	·
C=CC[C@@H](CC(=O)N(CCO)Cc1ccccc1)C(=O)N[C@@H](COC(=O)[C@@H](CC=C)Cc1ccc(F)cc1)Cc1ccccc1	-11	-2	0	6	-8	·	·
CC(=O)Nc1sc2c(c1-c1nc3ccccc3s1)CCOC2	-1	·	16*	·	·	11	7
O=C1CC(N2CCOCC2)=NC(=O)N1c1ccc(Br)cc1	0	·	6	·	·	·	·
O=[n+]1c2c(n([O-])c3cc(F)c(N4CCCC4)cc31)CCC2	12	38	16*	-1	-11	4	17*
COc1ccccc1CNC(=O)CSCc1cnn(-c2ccccc2)c1-n1cccc1	3	-1	1	13	4	·	·
C[C@@H](CO)N(CCc1cn(Cc2ccccc2)nn1)S(=O)(=O)c1ccccc1Br	5	·	5	·	·	·	·
